Measured values reported in ChEMBL document CHEMBL1124445, “Synthesis and pharmacology of a series of 3- and 4-(phosphonoalkyl)pyridine- and -piperidine-2-carboxylic acids. Potent N-methyl-D-aspartate receptor antagonists” (J Med Chem, 1989).

Tests used:
[1] = Percent displacement determined by inhibition of [3H]-CPP binding against N-methyl-D-aspartate glutamate receptor in mice at 10 uM
[2] = tested on: Mus musculus; assay: Ability to protect against NMDA-induced lethality in mice after intraperitoneal administration; assay type: functional; conditions: ip, read-out: MED
In short: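 Mice received the test drug ip 30 min before NMDA at 200 mg/kg ip; compounds were racemic. Five animals per dose. The endpoint was survival for more than 30 min after the NMDA injection. MED is the dose at which at least three of the five mice survived. The highest dose tested was 160 mg/kg.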

[3] = Compound was evaluated for the inhibition of the binding of [3H]-CPP against NMDA receptor in mice
In short: (§1)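 Racemic compounds tested for displacement of [3H]CPP binding to the NMDA receptor. Affinity reported as IC50 in nM.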

[4] = Compound was evaluated for the inhibition of the binding of [3H]CPP against N-methyl-D-aspartate glutamate receptor in mice; in short: as §1
[5] = Compound was evaluated for the inhibition of the binding of [3H]CPP against NMDA in mice
[6] = Percent displacement determined by inhibition of [3H]CPP binding against NMDA receptor in mice at 10 uM

O=C(O)[C@@H]1C[C@H](CCCCP(=O)(O)O)CCN1
Displacement [1]: 26% | minimal effective dose [2]: > 160 mg/kg

O=C(O)c1ncccc1CCP(=O)(O)O
IC50 [3]: 3.5 µM | minimal effective dose [2]: > 160 mg/kg

O=C(O)[C@H]1NCCC[C@H]1CP(=O)(O)O
Displacement [1]: 19%

O=C(O)[C@@H]1C[C@H](CP(=O)(O)O)CCN1 [SELFOTEL]
IC50 [3]: 0.095 µM | minimal effective dose [2]: 10 mg/kg

O=C(O)c1cc(CCP(=O)(O)O)ccn1
minimal effective dose [2]: > 160 mg/kg | IC50 [4]: 3.5 µM

NC(CCCCCP(=O)(O)O)C(=O)O (stereo unspecified) [AP-7]
IC50 [5]: 0.32 µM | minimal effective dose [2]: 160 mg/kg

O=C(O)[C@H]1NCCC[C@H]1CCP(=O)(O)O
IC50 [3]: 1 µM | minimal effective dose [2]: 160 mg/kg

O=C(O)C1CN(CCCP(=O)(O)O)CCN1 (stereo unspecified)
minimal effective dose [2]: 2.5 mg/kg | IC50 [4]: 0.072 µM

O=C(O)c1cc(CCCCP(=O)(O)O)ccn1
Displacement [1]: 25% | minimal effective dose [2]: > 160 mg/kg

O=C(O)[C@@H]1C[C@H](CCCP(=O)(O)O)CCN1
minimal effective dose [2]: 40 mg/kg | IC50 [4]: 0.12 µM

O=C(O)c1ncccc1/C=C/P(=O)(O)O
Displacement [1]: 26% | minimal effective dose [2]: > 160 mg/kg

O=C(O)c1cc(CCCP(=O)(O)O)ccn1
Displacement [1]: 34% | minimal effective dose [2]: > 160 mg/kg

O=C(O)c1ncccc1/C=C\P(=O)(O)O
Displacement [1]: 20% | minimal effective dose [2]: > 160 mg/kg

O=C(O)c1ncccc1CP(=O)(O)O
minimal effective dose [2]: > 160 mg/kg | Displacement [6]: -18%

O=C(O)c1cc(CP(=O)(O)O)ccn1
minimal effective dose [2]: > 160 mg/kg | Displacement [6]: 4%

O=C(O)[C@@H]1C[C@H](CCP(=O)(O)O)CCN1
minimal effective dose [2]: > 160 mg/kg | IC50 [4]: 6.6 µM
